Measured values taken from ChEMBL document CHEMBL1140640, “C-geranyl compounds from Paulownia tomentosa fruits” (J Nat Prod, 2007).

Assays:
[1] = test system: Radical scavenging activity; assay: Antioxidant activity assessed as DPPH radical scavenging activity at 10 uM by TEAC assay; assay type: functional
How it was run: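 Test solutions of 10 µM in MeOH were mixed 0.2 mL to 1.8 mL with methanolic DPPH at 22 mg/L. Absorbance at 517 nm was read every minute for 5 min, then every 5 min up to 30 min. Activity was followed over time and expressed as Trolox equivalent antioxidant capacity (TEAC).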

[2] = Cytotoxicity against rat WB344 cells at 5 uM after 24 hrs; assay type: cell-based; conditions: wb344, 24 h
How it was run: (§1)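 Neutral red uptake: cells in DMEM were grown ~24 h, then given compounds in DMSO for 24 h, then NR-containing medium ([…] as printed) for 3 h. Cells were PBS-washed, fixed 15 min in 0.5% formaldehyde/1% CaCl2, and dye extracted in 1% HOAc/50% EtOH with 20 min shaking. Read at A540 as % of DMSO control; mean of three independent measurements.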

[3] = Cytotoxicity against rat WB344 cells at 25 uM after 24 hrs; assay type: cell-based; conditions: wb344, 24 h; how it was run: as §1
[4] = Cytotoxicity against rat WB344 cells after 24 hrs; assay type: cell-based; conditions: WB344, 24 h
How it was run: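 Epithelioid cells were cultured in DMEM ~24 h, exposed 24 h to DMSO-dissolved compounds, then to neutral red for 3 h. After formaldehyde/CaCl2 fixation, dye was extracted in acidified ethanol and read at 540 nm. Inhibition = (1 − T/C) × 100 against control OD540; IC50 taken from dose-response curves.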

[5] = Cytotoxicity against rat WB344 cells at 100 uM after 24 hrs; assay type: cell-based; conditions: wb344, 24 h; how it was run: as §1

Row | Structure (SMILES) | Trolox equivalent antioxidant capacity (TEAC) [1] | Activity [2] [%] | Activity [3] [%] | IC50 [4] [µM] | Activity [5] [%]
1 | CC(C)=CCC/C(C)=C/Cc1c(O)cc2c(c1O)C(=O)C[C@@H](c1ccc(O)c(O)c1)O2 [NYMPHAEOL A] | 5.2 | 98 | 57 | 14.3 | 2
2 | CC(C)=CCC/C(C)=C/Cc1c(O)cc2c(c1O)C(=O)C[C@@H](c1ccc(O)cc1)O2 [BONANNIONE A] | 0.4 | 97 | 95 | – | 9
3 | C=C(C)C(O)CC/C(C)=C/Cc1c(O)cc2c(c1O)C(=O)[C@H](O)[C@@H](c1ccc(O)c(OC)c1)O2 (stereo not given in full) | 2 | – | – | – | –
4 | COc1cc([C@@H]2CC(=O)c3c(cc(O)c(C/C=C(\C)CCC=C(C)C)c3O)O2)ccc1O | 0.8 | 100 | 73 | 30.2 | 2
